Laboratory results reported in ChEMBL document CHEMBL4665720, “Bioisosteric substitution of adamantane with bicyclic lipophilic groups improves water solubility of human soluble epoxide hydrolase inhibitors” (Bioorg Med Chem Lett, 2020).
In brackets after ≈: the same amount, converted by molar mass.

Assays:
[1] = Solubility of the compound in 0.1 M sodium phosphate buffer at pH 7.4; assay type: physicochemical
Procedure, shortened: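 Measured in 0.1 M sodium phosphate buffer, pH 7.4, with 1% DMSO present.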

[2] = target: T1, Bifunctional epoxide hydrolase 2 (Homo sapiens, UniProt P34913); assay: Inhibition of human soluble epoxide hydrolase by kinetic fluorescent assay
T1 sequence (P34913 whole entry): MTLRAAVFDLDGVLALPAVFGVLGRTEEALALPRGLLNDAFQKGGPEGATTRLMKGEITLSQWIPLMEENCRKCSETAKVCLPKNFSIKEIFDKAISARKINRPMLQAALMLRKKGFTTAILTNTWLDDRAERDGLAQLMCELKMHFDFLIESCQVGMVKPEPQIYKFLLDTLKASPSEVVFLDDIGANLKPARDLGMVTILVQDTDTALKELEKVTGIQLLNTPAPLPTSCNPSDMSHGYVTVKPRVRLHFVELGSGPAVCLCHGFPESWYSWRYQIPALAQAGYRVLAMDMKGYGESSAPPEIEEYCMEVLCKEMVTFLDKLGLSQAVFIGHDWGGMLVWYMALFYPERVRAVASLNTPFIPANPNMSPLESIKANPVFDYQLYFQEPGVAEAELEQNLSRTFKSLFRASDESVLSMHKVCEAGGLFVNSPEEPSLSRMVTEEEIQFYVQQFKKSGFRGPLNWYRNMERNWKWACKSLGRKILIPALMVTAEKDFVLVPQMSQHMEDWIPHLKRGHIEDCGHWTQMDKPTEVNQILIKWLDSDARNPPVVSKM
Procedure, shortened: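 Human sEH enzyme, kinetic fluorescence read-out; each value is the mean of three separate experiments.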

With `CC1(C)C2CCC1(C)C(NC(=O)NCCCCNC(=O)NC1CC3CCC1(C)C3(C)C)C2` (stereo not given) as the compound, how does the solubility ([1]; buffer) read?
The solubility was 10 µM (≈ 4.47 µg/mL).

And the IC50 [2]?
The IC50 was 2.3 nM.

For `CCOC(=O)CNC(=O)NC1CC2CCC1C2` (stereo not given), which solubility ([1]; buffer) is on record?
Its solubility is over 2000 µM.

What about the IC50 [2] of the same compound?
The IC50 was 1580 nM.

What does the source list for `CCCCCCCCNC(=O)NC1CC2CCC1(C)C2(C)C` (stereo not given)?
solubility ([1]; buffer): 125 µM (≈ 38.6 µg/mL); IC50 [2]: 6.5 nM

For `CC1(C)C2CCC1(C)C(NC(=O)NCCCCCCCCNC(=O)NC1CC3CCC1(C)C3(C)C)C2` (stereo not given), which solubility ([1]; buffer) is on record?
The solubility was 10 µM (≈ 5.03 µg/mL).

What about the IC50 [2] of the same compound?
The IC50 was 0.4 nM.

For `O=C(NC1CC2C=CC1C2)NC1C2CC3CC(C2)CC1C3` (stereo not given), which IC50 [2] is on record?
The IC50 was 0.9 nM.

Which solubility ([1]; buffer) does the source give for `O=C(NCCCCCCCCNC(=O)NCc1ccco1)NCc1ccco1` here?
The solubility was 50 µM (≈ 19.5 µg/mL).

For `O=C(NCC12CC3CC(CC(C3)C1)C2)NC1CC2C=CC1C2` (stereo not given), which IC50 [2] is on record?
The IC50 was 0.7 nM.

With `CC1(C)C2CCC1(C)C(NC(=O)Nc1ccccc1F)C2` (stereo not given) as the compound, how does the solubility ([1]; buffer) read?
The solubility was 225 µM (≈ 65.3 µg/mL).

And the IC50 [2]?
Its IC50 is 14.4 nM.

With `O=C(NCCCCCCCCNC(=O)NC1CC2CCC1C2)NC1CC2CCC1C2` (stereo not given) as the compound, how does the IC50 [2] read?
Its IC50 is 0.4 nM.

For `O=C(Nc1ccc(OC(F)(F)F)cc1)N[C@H]1CC[C@H](Oc2ccc(C(=O)O)cc2)CC1`, which solubility ([1]; sodium phosphate buffer, read-out: solubility) is on record?
Its solubility is 5 µM (≈ 2.19 µg/mL).

For `O=C(Nc1ccc(OC(F)(F)F)cc1)NC1CC2CCC1C2` (stereo not given), which IC50 [2] is on record?
The IC50 was 0.4 nM.

Which solubility ([1]; buffer) does the source give for `O=C(NCc1ccco1)Nc1ccccc1F` here?
The solubility was 425 µM (≈ 99.5 µg/mL).

What about the IC50 [2] of the same compound?
Its IC50 is 635 nM.

With `O=C(NCCCCCCNC(=O)NCc1ccco1)NCc1ccco1` as the compound, how does the solubility ([1]; buffer) read?
The solubility was 100 µM (≈ 36.2 µg/mL).

What about the IC50 [2] of the same compound?
The IC50 was 86.3 nM.

Which solubility ([1]; buffer) does the source give for `O=C(NCCCCNC(=O)NCc1ccco1)NCc1ccco1` here?
The solubility was 225 µM (≈ 75.2 µg/mL).

What about the IC50 [2] of the same compound?
The IC50 was 1800 nM.

With `CCOC(=O)CNC(=O)NC1CC2CCC1(C)C2(C)C` (stereo not given) as the compound, how does the solubility ([1]; buffer) read?
Its solubility is over 2000 µM.

What about the IC50 [2] of the same compound?
The IC50 was 2170 nM.

For `O=C(NCCCCNC(=O)NC1CC2CCC1C2)NC1CC2CCC1C2` (stereo not given), which solubility ([1]; buffer) is on record?
Its solubility is 75 µM (≈ 27.2 µg/mL).

What about the IC50 [2] of the same compound?
Its IC50 is 11.8 nM.

With `O=C(NCc1ccco1)NCC12CC3CC(CC(C3)C1)C2` as the compound, how does the solubility ([1]; buffer) read?
The solubility was 300 µM (≈ 86.5 µg/mL).

What about the IC50 [2] of the same compound?
Its IC50 is 44.8 nM.

Which results are given for `O=C(NC1CC2C=CC1C2)N[C@H]1CC[C@H](Oc2ccc(C(=O)O)cc2)CC1` (stereo not given in full)?
solubility ([1]; buffer): 350 µM (≈ 130 µg/mL); IC50 [2]: 1.5 nM

Which IC50 [2] does the source give for `CC1(C)[C@H]2CC[C@]1(C)C(NC(=O)Nc1ccccc1F)C2` (mixture of isomers) here?
The IC50 was 3.7 nM.

Which results are given for `CC1(C)[C@@H]2CC[C@@]1(C)C(NC(=O)Nc1ccccc1F)C2` (mixture of isomers)?
solubility ([1]; buffer): 225 µM; IC50 [2]: 50.6 nM

Which IC50 [2] does the source give for `CC1(C)C2CCC1(C)C(NC(=O)Nc1ccc(OC(F)(F)F)cc1)C2` (stereo not given) here?
The IC50 was 2.5 nM.

For `CC12CCC(NC(=O)N[C@H]3CC[C@H](Oc4ccc(C(=O)O)cc4)CC3)(OC1=O)C2(C)C` (stereo not given in full), which solubility ([1]; buffer) is on record?
The solubility was 300 µM (≈ 129 µg/mL).

What about the IC50 [2] of the same compound?
Its IC50 is 35.3 nM.

With `O=C(NCCCCCCCCCCNC(=O)NC1CC2C=CC1C2)NC1CC2C=CC1C2` (stereo not given) as the compound, how does the IC50 [2] read?
The IC50 was 0.4 nM.

Which solubility ([1]; buffer) does the source give for `O=C(Nc1ccccc1F)NC1CC2CCC1C2` (stereo not given) here?
Its solubility is 325 µM (≈ 80.7 µg/mL).

And the IC50 [2]?
Its IC50 is 6.8 nM.

For `O=C(NCCCCNC(=O)NC1CC2C=CC1C2)NC1CC2C=CC1C2` (stereo not given), which IC50 [2] is on record?
Its IC50 is 21 nM.
